The values that follow come from paper PMC11234860 (Chemical Science, 2024).

pKd: −log10 of the molar value.

In test [1] the target is T1, Siglec-15 (Siglec-15d1–d2-mVENUS) (Homo sapiens, UniProt Q6ZMC9).
T1 sequence (Q6ZMC9 20-263): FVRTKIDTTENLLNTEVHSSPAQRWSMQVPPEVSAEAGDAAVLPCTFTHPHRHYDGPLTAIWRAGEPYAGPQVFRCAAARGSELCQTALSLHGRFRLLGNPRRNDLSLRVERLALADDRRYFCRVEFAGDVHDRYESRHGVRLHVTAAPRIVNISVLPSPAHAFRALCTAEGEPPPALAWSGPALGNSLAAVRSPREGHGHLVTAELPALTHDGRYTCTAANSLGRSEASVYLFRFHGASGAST
The experiment in a line: 19F T2 CPMG filtered NMR competitive displacement assay, Siglec-15. The format is binding. In outline: (§1)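 Siglec-15 ECD (d1–d2, residues 20–263) fused to mVENUS, or Siglec-9 d1–d3 (residues 18–336) fused to human IgG1 Fc with C-terminal His6. Both transiently expressed in HEK293F and purified by Ni-NTA then SEC. Siglec-9 15 μM or Siglec-15 25 μM, with 10 equiv difluoroacetamide spy, titrated with increasing competitor equivalents. One decoupled 19F CPMG spectrum per sample (200 ms filter) at 600 MHz, 298 K, in 20 mM Tris pH 8, 300 mM NaCl, 10% D2O, with 100 μM TFA reference.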

Test [2] deals with Siglec-9 (Siglec-9d1–d3-Fc) (Homo sapiens, UniProt Q9Y336). In words: 19F T2 CPMG filtered NMR competitive displacement assay, Siglec-9. The test is classed as binding. The gist of the method: as §1
The mark [3] stands for this setting: read-out: lower KD limit, semiquantitative, from displacement.

The term pKd denotes the negative decadic logarithm of the Kd, by convention in mol/L.

Chain of Siglec-9 (Siglec-9d1–d3-Fc) (Q9Y336 18-336): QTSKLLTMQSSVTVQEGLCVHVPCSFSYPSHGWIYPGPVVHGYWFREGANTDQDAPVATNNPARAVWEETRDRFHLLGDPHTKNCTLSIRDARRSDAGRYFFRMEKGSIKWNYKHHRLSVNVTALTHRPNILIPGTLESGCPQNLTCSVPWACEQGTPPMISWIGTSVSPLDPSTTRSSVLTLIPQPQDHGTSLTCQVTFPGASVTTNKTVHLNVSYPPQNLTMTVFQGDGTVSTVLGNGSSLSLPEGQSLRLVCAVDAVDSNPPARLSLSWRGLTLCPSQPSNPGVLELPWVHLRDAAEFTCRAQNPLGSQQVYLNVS

For “6′-sialyl N-acetyl-D-lactosamine aminoethylglycoside [α2,6SLN]”, the “displacement of the spy molecule” value turned out to be 22% in test [1] (300 equivalents of competitor, Siglec-15 25 μM + 10 equiv diF α2,6SLN) and 21% in test [2] (320 equivalents of competitor, Siglec-9 15 μM + 10 equiv diF α2,6SLN). Further, the pKd is at most 2.30 in test [1] (setting [3]) and at most 2.52 in test [2] (setting [3]).
